What was measured:
[1] = system: Vero; assay: Cytotoxicity against african green monkey Vero cells by neutral red assay; type: cell-based; conditions: Chlorocebus sabaeus
[2] = system: Leishmania donovani; assay: Antileishmanial activity against Leishmania donovani by Alamar blue assay; type: functional, organism-based
In short: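 L. donovani promastigotes at 2×10^6 cells/ml, 96-well format. Compounds dissolved in DMSO (2 mg ml⁻¹ stock), diluted in culture medium to final concentrations; matching DMSO dilutions as controls. Incubation 72 h at 26 °C; growth read by Alamar blue.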

[3] = system: Pneumocystis carinii; assay: Antileishmanial activity against Pneumocystis carinii; type: functional, organism-based
[4] = system: Trypanosoma brucei rhodesiense; assay: […] rhodesiense STIB 900 after 3 days; type: functional, organism-based; conditions: STIB 900, 72 h
In short: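 Bloodstream-form trypomastigotes, 8×10^3 per well in 100 μl medium, 96-well plates. Incubated 3 days, then resazurin added and fluorescence read after a further 24 h at 37 °C to gauge parasite growth. IC50 reported.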

| SMILES | IC50 [1] [µM] | IC50 [2] [µM] | IC90 [2] [µM] | IC50 [3] [µM] | IC50 [4] [µM] |
| --- | --- | --- | --- | --- | --- |
| c1ccc2[nH]c(-c3ccc(OCCCCCCCOc4ccc(-c5nc6ccccc6[nH]5)cc4)cc3)nc2c1 | 46.1 | 13.6 | 56.2 | > 100 | > 60 |
| c1ccc2[nH]c(-c3ccc(OCCCCCCOc4ccc(-c5nc6ccccc6[nH]5)cc4)cc3)nc2c1 | 27.9 | 11.8 | 53.8 | > 100 | > 60 |
| c1ccc2[nH]c(-c3ccc(OCCCCCOc4ccc(-c5nc6ccccc6[nH]5)cc4)cc3)nc2c1 | 28.7 | 1.4 | 3.1 | 54.1 | > 60 |
| c1cc(OCCCCCOc2cccc(-c3nc4ccccc4[nH]3)c2)cc(-c2nc3ccccc3[nH]2)c1 | 12.3 | 10.3 | 45.1 | 5.2 | 0.85 |
| c1ccc2[nH]c(-c3ccc(OCCCOc4ccc(-c5nc6ccccc6[nH]5)cc4)cc3)nc2c1 | 27.2 | 1.5 | 3.3 | 10.2 | > 60 |
| c1ccc2[nH]c(-c3ccc(OCCCCOc4ccc(-c5nc6ccccc6[nH]5)cc4)cc3)nc2c1 | > 100 | 4.9 | 12.9 | 169 | > 60 |
| N=C(N)c1ccc(OCCCCCOc2ccc(C(=N)N)cc2)cc1 [PENTAMIDINE] | > 100 | – | 9.8 | – | 0.05 |
